From ChEMBL document CHEMBL1130174, “Pyrrolidine-3-carboxylic acids as endothelin antagonists. 2. Sulfonamide-based ETA/ETB mixed antagonists” (J Med Chem, 1997)
pIC50, pKi: −log10 of the molar value. Square brackets hold non-standard residues; d marks the D form. Peptide text beside a SMILES is read from it. * marks the point of attachment. Piperazinyl(4-Ph) = c1ccc(N2CCN(*)CC2)cc1; dGly(2-thienyl) = N[C@@H](C(=O)O)c1cccs1

Columns and labels:
[1] = Half-life is obtained after intravenous dosing of rats.; assay type: ADME, organism-based; conditions: rat, in vivo
[2] = biological target: T1, Endothelin receptor type B (Sus scrofa, UniProt P35463); assay: Ability to displace endothelin ([125I]ET-3) from endothelin B receptor derived from cerebellar tissue of porcine.
T1 sequence (P35463 whole entry): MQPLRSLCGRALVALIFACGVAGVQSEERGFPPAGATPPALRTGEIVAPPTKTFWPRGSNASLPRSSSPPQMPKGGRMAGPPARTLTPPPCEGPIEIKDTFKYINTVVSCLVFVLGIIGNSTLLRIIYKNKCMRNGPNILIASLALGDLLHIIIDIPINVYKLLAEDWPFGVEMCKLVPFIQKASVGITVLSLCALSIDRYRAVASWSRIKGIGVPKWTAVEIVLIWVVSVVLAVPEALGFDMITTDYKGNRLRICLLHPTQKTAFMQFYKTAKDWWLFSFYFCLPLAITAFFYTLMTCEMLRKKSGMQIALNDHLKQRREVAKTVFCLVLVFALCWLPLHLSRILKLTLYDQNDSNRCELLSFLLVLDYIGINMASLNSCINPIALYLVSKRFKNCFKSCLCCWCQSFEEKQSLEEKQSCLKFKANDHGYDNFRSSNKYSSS

[3] = Half-life is obtained after oral dosing of rats.; assay type: ADME, organism-based; conditions: rat, in vivo
[4] = biological target: T2, Endothelin receptor type B (Homo sapiens, UniProt P24530); assay: Binding assay performed using human Endothelin B receptor (hETB) expressed in chinese hamster ovary cells(CHO); assay type: cell-based
T2 sequence (P24530 whole entry): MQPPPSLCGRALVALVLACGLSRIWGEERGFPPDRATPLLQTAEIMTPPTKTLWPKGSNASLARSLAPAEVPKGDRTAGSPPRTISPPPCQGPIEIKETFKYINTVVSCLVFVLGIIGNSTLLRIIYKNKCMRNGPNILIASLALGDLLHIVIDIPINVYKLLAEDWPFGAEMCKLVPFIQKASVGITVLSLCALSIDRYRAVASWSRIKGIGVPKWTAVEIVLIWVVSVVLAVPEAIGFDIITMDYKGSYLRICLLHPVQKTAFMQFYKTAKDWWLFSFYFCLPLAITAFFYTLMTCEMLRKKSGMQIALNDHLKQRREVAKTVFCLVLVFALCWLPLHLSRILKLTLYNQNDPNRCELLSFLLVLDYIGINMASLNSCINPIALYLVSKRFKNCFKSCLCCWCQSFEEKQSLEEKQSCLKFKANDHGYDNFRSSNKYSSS

[5] = (§1) Total drug exposure is determined after oral dosing in rats.; assay type: ADME, organism-based; design: concentration or dose not given beside the values; conditions: rat, in vivo
[6] = Oral bioavailability in rat; assay type: ADME, organism-based; conditions: in vivo
[7] = Maximum drug concentration is determined after oral dosing in rats.; assay type: ADME, organism-based; design: route oral; conditions: rat, in vivo
[8] = biological target: T2, Endothelin receptor type B; assay: Ability to block the ET-1-induced hydrolysis of inositol phosphate in Endothelin B receptor of chinese hamster ovary(CHO) cells.; assay type: functional
[9] = biological target: T3, Endothelin-1 receptor (Homo sapiens, UniProt P25101); assay: Ability to displace endothelin ([125I]ET1) from human Endothelin A receptor
T3 sequence (P25101 whole entry): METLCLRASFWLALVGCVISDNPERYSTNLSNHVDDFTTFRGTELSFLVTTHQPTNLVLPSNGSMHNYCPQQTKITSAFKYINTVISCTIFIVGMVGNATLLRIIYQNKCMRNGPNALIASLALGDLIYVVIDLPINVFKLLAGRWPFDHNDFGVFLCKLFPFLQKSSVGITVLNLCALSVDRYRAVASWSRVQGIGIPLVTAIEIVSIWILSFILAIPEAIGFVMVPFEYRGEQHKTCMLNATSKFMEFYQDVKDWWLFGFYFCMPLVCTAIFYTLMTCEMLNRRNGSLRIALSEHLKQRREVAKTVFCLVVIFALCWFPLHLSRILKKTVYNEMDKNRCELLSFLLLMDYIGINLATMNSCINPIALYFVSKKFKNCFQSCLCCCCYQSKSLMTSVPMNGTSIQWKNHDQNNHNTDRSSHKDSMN
Method in brief: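 Membranes from CHO cells stably transfected with human ETA, prepared at 4 °C and stored at -80 °C. Buffer: 20 mM Tris pH 7.4, 100 mM NaCl, 10 mM MgCl2, 0.2% BSA, protease inhibitors. Bound ligand separated by glass-fibre filtration. Nonspecific binding with 1 µM unlabeled ET-1. IC50 is the mean of at least two determinations.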

[10] = biological target: T2, Endothelin receptor type B; assay: Ability to displace endothelin ([125I]ET1) from human Endothelin B receptor
[11] = Ratio of endothelin A receptor and endothelin B receptor.
[12] = test system: Rattus norvegicus; assay: as §1; assay type: ADME, organism-based; design: concentration or dose not given beside the values; conditions: in vivo
[13] = biological target: T3, Endothelin-1 receptor; assay: Binding assay performed using human Endothelin A receptor (hETA) expressed in chinese hamster ovary cells(CHO).; assay type: cell-based
[14] = biological target: T4, Endothelin-1 receptor (Rattus norvegicus, UniProt P26684); assay: Ability to displace endothelin ([125I]ET1) from endothelin A receptor derived from MMQ cells of rodent.; assay type: cell-based, Rodentia sp.
T4 sequence (P26684 whole entry): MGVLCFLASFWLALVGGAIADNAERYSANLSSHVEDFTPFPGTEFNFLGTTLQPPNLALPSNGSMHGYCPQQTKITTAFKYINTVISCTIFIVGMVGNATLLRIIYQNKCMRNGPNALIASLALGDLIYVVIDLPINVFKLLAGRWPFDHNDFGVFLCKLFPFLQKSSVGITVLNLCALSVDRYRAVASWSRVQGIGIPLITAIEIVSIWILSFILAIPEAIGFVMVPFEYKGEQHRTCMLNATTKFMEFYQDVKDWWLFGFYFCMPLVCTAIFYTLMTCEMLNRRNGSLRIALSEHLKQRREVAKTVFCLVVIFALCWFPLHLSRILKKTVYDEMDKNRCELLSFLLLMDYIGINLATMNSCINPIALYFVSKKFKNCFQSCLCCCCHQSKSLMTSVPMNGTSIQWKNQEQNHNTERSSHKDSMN

Row | half-life [1] [h] | pIC50 [2] | half-life [3] [h] | pIC50 [4] | AUC [5] [ng·h/mL] | bioavailability [6] [%] | Cmax [7] [ng/mL] | pIC50 [8] | AUC [12] [ng·h/mL] | pIC50 [13] | pIC50 [14] | Structure (SMILES) | pIC50 [9] | pIC50 [10] | Ratio [11] | pKi [9] | pKi [10]
1 | 6.9 | 9.49 | 7.3 | 9.33 | 3700 | 31 | 1100 | 9.22 | – | – | – | CCCCS(=O)(=O)N(CCC)CCN1C[C@H](c2ccc3c(c2)OCO3)[C@@H](C(=O)O)[C@@H]1c1ccc(OC)c(F)c1 (stereo in doubt; 15a) | – | – | – | – | –
2 | 2 | – | – | – | – | 60 | – | – | – | – | – | CCCc1cc(C(=O)O)ccc1OC(C(=O)NS(=O)(=O)c1ccc(C(C)C)cc1)c1ccc2c(c1)OCO2 [L-754142] | 9.59 | 8.36 | 17 | – | –
3 | – | – | – | – | – | – | – | – | – | – | – | CCCOc1ccc2c(c1)[C@@H](c1ccc(OC)cc1OCC(=O)O)[C@H](C(=O)O)[C@H]2c1ccc2c(c1)OCO2 [SB-209670] | – | – | 90 | 9.70 | 7.74
4 | 5 | 9.54 | 8.1 | 9.55 | – | 54 | 2400 | 8.89 | 11200 | – | – | CCCCCS(=O)(=O)N(CCC)CCN1C[C@H](c2ccc3c(c2)OCO3)[C@@H](C(=O)O)[C@@H]1c1ccc(OC)c(F)c1 (stereo in doubt; 15b) | – | – | – | – | –
5 | 2 | – | – | – | – | 60 | – | – | – | – | – | CCCOc1ccc2c(c1)[C@@H](c1ccc(OC)cc1OCCO)[C@H](C(=O)O)[C@H]2c1ccc2c(c1)OCO2 | – | – | 100 | 8.96 | 6.96
6 | 14 | 9.70 | 9.6 | 9.85 | – | 25 | 400 | 9.08 | 2200 | 10.15 | 10.03 | CCCN(CCN1C[C@H](c2ccc3c(c2)OCO3)[C@@H](C(=O)O)[C@@H]1c1ccc(OC)c(F)c1)S(=O)(=O)CCCCl (stereo in doubt; 15d) | – | – | – | – | –

Row | Structure (SMILES) | half-life [1] [h] | pIC50 [2] | half-life [3] [h] | pIC50 [4] | AUC [5] [ng·h/mL] | bioavailability [6] [%] | Cmax [7] [ng/mL] | pIC50 [8] | AUC [12] [ng·h/mL] | pIC50 [13] | pIC50 [14] | pIC50 [9] | pIC50 [10] | Ratio [11] | pKi [9] | pKi [10]
7 | CC(C)C[C@@H]1NC(=O)[C@@H](c2cccs2)NC(=O)[C@H](CC(=O)O)NC(=O)[C@H](CC(=O)N2CCN(c3ccccc3)CC2)NC(=O)[C@@H](CC(=O)O)NC(=O)[C@@H](Cc2c[nH]c3ccccc23)NC1=O (cyclo(D(Piperazinyl(4-Ph))D[dGly(2-thienyl)]L[dW][dD])) | 0.5 | – | – | – | – | – | – | – | – | – | – | 9.62 | 6.89 | 540 | – | –
